Data as given in ChEMBL document CHEMBL1156993, “Benzyl prolinate derivatives as novel selective KCC2 blockers” (Bioorg Med Chem Lett, 2010).
Values after ≈ are worked out from the molar mass of the structure shown. Active and inactive are the calls of the source. The calls are words filed in the database; no cut-off is given here.

Columns and labels:
[1] = Intrinsic clearance in rat microsomes assessed per mg of protein; format: ADME, Microsome
[2] = Aqueous solubility in PBS buffer at pH 7.4; format: physicochemical
[3] = target: T1, Solute carrier family 12 member 5 (Rattus norvegicus, UniProt Q63633); experiment: Antagonist activity of rat KCC2 transporter expressed in human SK-Hep cells assessed as inhibition of N-ethylmaleimide-mediated Rb+ influx after 10 mins by atomic absorption spectroscopy; format: functional, cell-based
T1 sequence (Q63633 whole entry): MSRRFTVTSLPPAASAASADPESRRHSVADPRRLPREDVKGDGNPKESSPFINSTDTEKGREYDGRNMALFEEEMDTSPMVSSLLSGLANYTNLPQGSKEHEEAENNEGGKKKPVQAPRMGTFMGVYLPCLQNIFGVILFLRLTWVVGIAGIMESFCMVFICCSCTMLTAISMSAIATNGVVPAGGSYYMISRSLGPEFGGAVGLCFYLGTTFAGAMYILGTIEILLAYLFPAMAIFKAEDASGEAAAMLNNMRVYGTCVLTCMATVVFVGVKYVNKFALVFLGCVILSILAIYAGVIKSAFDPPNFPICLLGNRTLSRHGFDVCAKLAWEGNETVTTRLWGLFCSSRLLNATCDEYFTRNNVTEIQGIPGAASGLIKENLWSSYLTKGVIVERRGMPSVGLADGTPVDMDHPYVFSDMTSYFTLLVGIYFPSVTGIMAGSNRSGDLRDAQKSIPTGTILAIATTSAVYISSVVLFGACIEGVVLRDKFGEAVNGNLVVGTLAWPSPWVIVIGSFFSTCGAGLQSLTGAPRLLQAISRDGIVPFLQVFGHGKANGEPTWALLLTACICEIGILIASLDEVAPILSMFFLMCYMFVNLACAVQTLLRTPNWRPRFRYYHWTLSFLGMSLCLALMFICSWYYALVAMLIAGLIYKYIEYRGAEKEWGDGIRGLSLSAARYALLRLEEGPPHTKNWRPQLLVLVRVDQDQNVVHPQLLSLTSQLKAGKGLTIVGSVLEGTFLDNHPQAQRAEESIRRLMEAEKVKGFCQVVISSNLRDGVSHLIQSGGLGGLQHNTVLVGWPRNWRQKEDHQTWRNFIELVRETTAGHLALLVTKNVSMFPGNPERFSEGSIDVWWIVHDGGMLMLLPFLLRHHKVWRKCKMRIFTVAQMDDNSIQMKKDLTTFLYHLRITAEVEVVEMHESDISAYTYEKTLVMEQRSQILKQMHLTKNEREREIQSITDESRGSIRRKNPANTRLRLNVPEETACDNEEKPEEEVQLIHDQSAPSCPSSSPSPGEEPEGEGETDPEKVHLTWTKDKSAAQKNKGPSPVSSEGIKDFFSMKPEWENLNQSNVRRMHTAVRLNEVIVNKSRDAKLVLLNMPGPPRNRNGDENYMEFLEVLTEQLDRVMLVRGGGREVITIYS
How it was run: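 Rat KCC2 stably expressed in a selected clone. The co-transporter is activated with N-ethylmaleimide in the presence of the test compound, and Rb+ influx is started by adding 5 mM RbCl to the extracellular medium. Influx is stopped after 10 min by repeated washes. Intracellular Rb+ is measured by atomic absorption spectroscopy, and IC50 is reported.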

[4] = Intrinsic clearance in rat hepatocytes assessed per 10^6 cells
[5] = Antagonist activity to dog NKCC1 transporter expressed in MDCK cells assessed as inhibition of Cl- free medium-stimulated Rb+ influx at 100 uM after 45 mins by atomic absorption spectroscopy; format: functional, Canis lupus familiaris; conditions: Canis lupus familiaris, MDCK, 0.75 h
How it was run: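 MDCK cells express endogenous canine NKCC1. NKCC1 is activated by incubating the cells for 2 h in Cl−-free medium. Rb+ influx is then stimulated for 45 min by adding 20 mM RbCl to the extracellular solution. Intracellular Rb+ is quantified by atomic absorption spectroscopy, and results are given as percent inhibition.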

Mus musculus [6] = experiment: Anticonvulsant activity in audiogenic mouse epilepsy model assessed as inhibition of sound-induced tonic convulsion phase of seizure up to 75 mg/kg, ip pretreated 5 mins before acoustic stimulation; format: functional, organism-based; set-up: dose 75 mg/kg
How it was run: (§1)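 Mice are pre-selected as responders in a first acoustic challenge (85 dB, 30 s). Wild running, clonic and tonic phases are scored. The next day, compound is given ip 5 min before the same stimulus. The proportion of mice protected against each of the three phases is calculated per group, with N = 10 per dose.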

Mus musculus [7] = experiment: Anticonvulsant activity in audiogenic mouse epilepsy model assessed as inhibition of sound-induced clonic phase of seizure up to 75 mg/kg, ip pretreated 5 mins before acoustic stimulation; format: functional, organism-based; set-up: dose 75 mg/kg; how it was run: as §1
Mus musculus [8] = experiment: Anticonvulsant activity in audiogenic mouse epilepsy model assessed as inhibition of sound-induced wild running phase of seizure up to 75 mg/kg, ip pretreated 5 mins before acoustic stimulation; format: functional, organism-based; set-up: dose 75 mg/kg; how it was run: as §1

SMILES | IC50 [3] [nM] | further results
CC(=O)N1CCCC1(Cc1ccc(C(F)(F)F)cc1)C(=O)OCc1ccccc1 (configuration not stated) | 630 | microsomal CLint [1]: 128 µL/min/mg; solubility [2]: 2 µg/mL (≈ 4.93 µM); hepatocyte CLint [4]: 20 µL/min/1e6 cells; inhibition at 100 µM [5]: 53%
CC(=O)N1CCCC1(Cc1ccccc1)C(=O)OCc1ccccc1 (single isomer, unassigned; (-)) | 50000 | CL [1]: 392 µL/min/mg
O=C(OCc1ccccc1)C1(Cc2ccccc2)CCCN1 (configuration not stated) | > 100000 | –
CC(=O)N1CCCC1(Cc1ccc(C)cc1)C(=O)OCc1ccccc1 (configuration not stated) | 790 | –
CS(=O)(=O)N1CCCC1(Cc1ccccc1)C(=O)OCc1ccccc1 (configuration not stated) | 1600 | microsomal CLint [1]: 400 µL/min/mg; solubility [2]: 1 µg/mL (≈ 2.68 µM); hepatocyte CLint [4]: 23 µL/min/1e6 cells; inhibition at 100 µM [5]: < 20%
CCC(=O)N1CCCC1(Cc1ccccc1)C(=O)OCc1ccccc1 (configuration not stated) | 1200 | –
CC(=O)N1CCCC1(Cc1ccc(C#N)cc1)C(=O)OCc1ccccc1 (configuration not stated) | 160 | microsomal CLint [1]: 123 µL/min/mg; solubility [2]: 20 µg/mL (≈ 55.2 µM); hepatocyte CLint [4]: 31 µL/min/1e6 cells; inhibition at 100 µM [5]: 31%
CC(=O)N1CCCC1(Cc1ccc(S(C)(=O)=O)cc1)C(=O)OCc1ccccc1 (single isomer, unassigned; (+)) | 400 | –
CC(=O)N1CCCC1(Cc1cccc(C(F)(F)F)c1)C(=O)OCc1ccccc1 (configuration not stated) | 80 | –
CCNC(=O)N1CCCC1(Cc1ccccc1)C(=O)OCc1ccccc1 (configuration not stated) | 2000 | –
CC(=O)N1CCCC1(Cc1ccccc1)C(=O)OCc1ccc(C(F)(F)F)cc1 (configuration not stated) | 5000 | –
CC(=O)N1CCCC1(Cc1ccc(S(C)(=O)=O)cc1)C(=O)OCc1ccccc1 (single isomer, unassigned; (-)) | 40000 | –
COc1ccc(CC2(C(=O)OCc3ccccc3)CCCN2C(C)=O)cc1C(F)(F)F (configuration not stated) | 50 | –
O=C(C1CC1)N1CCCC1(Cc1ccccc1)C(=O)OCc1ccccc1 (configuration not stated) | 320 | –
CC(=O)N1CCCC1(Cc1cccc(S(C)(=O)=O)c1)C(=O)OCc1ccccc1 (configuration not stated) | 250 | microsomal CLint [1]: 107 µL/min/mg; hepatocyte CLint [4]: 24 µL/min/1e6 cells; inhibition at 100 µM [5]: 25%
CC(=O)N1CCCC1(Cc1ccc(S(C)(=O)=O)cc1)C(=O)OCc1ccccc1 (stereo in doubt; 13) | – | Activity (Mus musculus [6]): inactive; Activity (Mus musculus [7]): inactive; Activity (Mus musculus [8]): inactive
CC(=O)N1CCCC1(Cc1ccccc1)C(=O)OCc1ccc(C)cc1 (configuration not stated) | 790 | –
NS(=O)(=O)c1cc(C(=O)O)c(NCc2ccco2)cc1Cl [FUROSEMIDE] | – | inhibition at 100 µM [5]: 100%
CC(=O)N1CCCC1(Cc1ccccc1)C(=O)O (configuration not stated) | > 100000 | –
CC(=O)N1CCCC1(Cc1ccccc1)C(=O)OCc1ccc(S(C)(=O)=O)cc1 (configuration not stated) | > 100000 | –
CC(=O)N1CCCC1(Cc1ccc(F)cc1C(F)(F)F)C(=O)OCc1ccccc1 (configuration not stated) | 4000 | –
CC(=O)N1CCCC1(Cc1ccncc1)C(=O)OCc1ccccc1 (configuration not stated) | 2000 | –
CC(=O)N1CCCC1(CCc1ccccc1)C(=O)OCc1ccccc1 (configuration not stated) | 8000 | –
CC(=O)N1CCCC1(Cc1ccccc1C#N)C(=O)OCc1ccccc1 (configuration not stated) | 5000 | –
